Pemphigus Ab inh: inhibitors of pemphigus antibody binding to DSG3, primary screen, biochemical, bead-based, flow cytometry, scFv-GFP; 0.48% of 310,000 active; DSG3-coupled beads, scFv-anti-DSG3-GFP binding; hits give low values; Desmoglein-3 (Homo sapiens), P32926; binding (percent of control), % at 10 µM;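 active = binding more than 3 SD below its plate's average and above zero; inconclusive = below that plate limit but binding exactly zero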;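 also: hits lower antibody fragment binding to DSG3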
Myeloid diff 2: induction of myeloid progenitor differentiation, primary screen, cell-based, flow cytometry, MLPCN library | calls only at 10 µM | ER-HoxA9 myeloid progenitors, lysozyme-GFP differentiation | 1% of 360,000 active;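 active = normalized GFP-positive differentiation at or above the plate's own cutoff, the solvent-only control mean plus 3 SD; inconclusive = no clear call, values can overlap the other calls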;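 also: cells exposed to compound for four days before flow analysis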
SENP1 FRET inh: human SENP1 catalytic domain inhibitors, primary screen, biochemical, FRET, uHTS; Sentrin-specific protease 1 (Homo sapiens), Q9P0U3; recombinant SENP1 catalytic domain, CyPet-SUMO1-YPet FRET cleavage; inhibition, % at 10 µM; 0.21% of 360,000 active;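 active = inhibition at least 30% at 10 µM, raw YFP signal under a set limit, fluorescence ratio 0.5 to 1.5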
Target sequence (Q9P0U3 419-644 limits assumed): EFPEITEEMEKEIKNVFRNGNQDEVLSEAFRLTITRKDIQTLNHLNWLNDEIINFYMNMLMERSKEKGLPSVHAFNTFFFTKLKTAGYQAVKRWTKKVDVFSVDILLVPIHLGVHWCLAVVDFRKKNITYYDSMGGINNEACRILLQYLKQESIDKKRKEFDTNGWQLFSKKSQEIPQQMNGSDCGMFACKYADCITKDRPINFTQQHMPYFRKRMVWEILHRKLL
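Assay system: hSENP1 catalytic domain, recombinant. Amount: SENP1 enzyme, 20 pM final. Schedule: 50 min reaction, RT, dark. Technique: FRET, CFP and YFP emission. Control set: no-enzyme wells low, DMSO-plus-enzyme wells high control.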
HNF4A DNA FP: change in binding of human HNF4A to DNA, primary screen, biochemical, fluorescence polarization, FITC-DNA; 0.3% of 360,000 active; activity change, % at 10 µM; AID 1224865, 2016; 1 h; in the data active = activity change above about 30%, passing the limit was not always enough
Cardio protect: cardioprotection against H2O2-induced cell death, primary screen, uHTS, H9c2 cells, ATPLite luminescence | AID 588492, 2011 | 0.63% of 360,000 active | protection from H2O2 cell death, % at 20 µM | H9c2 cardiomyocytes, H2O2 injury protection, 2 h;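 active = compounds giving at least 50% protection of heart cells from peroxide-induced death in the single-dose screen, raw or plate-pattern-corrected value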
Granule exo inh: LAMP-1 surface exposure blockers, TALL-104 cells – cell-based, flow cytometry, MLPCN library, primary screen; AID 651702, 2012; 0.66% of 360,000 active; inhibition, % at 10 µM; TALL-104 LAMP-1 surface exposure; cells stimulated with thapsigargin and PMA;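 active = inhibition above about 55%, limit read from the data; inconclusive = no clear call, values can overlap the other calls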
Numbers stand for hits; n = inactive; u = inconclusive; x = no result given; + = active, no number; ! = not active in a repeat. Most compounds without a hit are left out; they make up all but 3% or so of the library.

SMILES | Pemphigus Ab inh | Myeloid diff 2 | SENP1 FRET inh | HNF4A DNA FP | Cardio protect | Granule exo inh
COc1ccc2ccccc2c1C1NC(=O)c2ccccc2N1 (centres undefined) | n | u | n | n | n | n
COc1cc(-c2cnc3c(NC=O)cc(-c4ccccc4)cn23)cc(OC)c1OC | x | n | n | n | n | n
O=C(Nc1cc(Br)ccc1O)c1cc(-c2ccccc2)on1 | n | n | n | n | n | n
CN(C(=O)CNC(=O)c1ccc(Br)o1)C1CCCCC1 | x | n | n | n | n | n
Cc1ccccc1CSc1ccc2nnc(-c3ccccn3)n2n1 | n | + | n | n | n | n
C[C@H]1CN([C@@H](C)CO)C(=O)CCCn2cc(nn2)CO[C@@H]1CN(C)S(=O)(=O)c1ccc(Oc2ccccc2)nc1 | n | + | n | n | n | n
O=C(NCc1ccco1)C(c1ccccc1)N(C(=O)Cc1cccs1)c1ccccc1F (centres undefined) | x | n | n | n | 75 | n
COc1ccc(C(=O)NNC(=O)c2ccc3ccccc3c2)cc1 | n | n | n | n | n | n
O=C(O)c1ccc(NC(=S)NC(=O)c2ccc(-c3ccccc3)cc2)cc1 | 31 | x | n | n | n | n
COc1ccc(OC)c(CCNC(=O)c2cccc(NC3=NC4CS(=O)(=O)CC4S3)c2)c1 (centres undefined) | n | n | n | n | n | n
Cc1ccc(OCC(=O)Nc2cc(S(=O)(=O)N3CCCCC3)ccc2C)c([N+](=O)[O-])n1 | n | n | n | n | n | n
CN1CCN(CCCNC(=O)c2ccc(/C=C3/Sc4ccccc4N(Cc4cccc(Cl)c4)C3=O)cc2)CC1 | n | + | n | n | n | 75
COc1ccc(-c2csc(Nc3ccc(S(N)(=O)=O)cc3)n2)cc1 | 88 | n | n | n | n | n
O=C(CSc1nc2ccccc2n1-c1ccccc1)Nc1ncc(Cl)cc1Cl | n | n | n | n | n | n
O=C(COC(=O)c1ccccc1Br)NC1CCCCCCC1 | n | n | n | n | n | n
CC(=O)OC(C(=O)NC1CCCCC1)c1ccc(Cl)c(Cl)c1 (centres undefined) | n | n | n | n | n | n
O=C(NCc1n[nH]c(=O)c2ccccc12)C1CC(=O)N(c2ccccc2)C1 (centres undefined) | n | n | n | n | 67 | n
Cc1cccc(NC(=S)N/N=C2\CC(C)(C)Oc3ccc(O)cc32)c1 | n | n | n | 36 | n | n
N=c1c(C(=O)NC2CCCCC2)cc2c(=O)n3ccccc3nc2n1Cc1cccnc1 | n | + | n | n | n | n
Cn1c(=O)[nH]c(=O)c2c1nc(N1CCN(Cc3ccccc3)CC1)n2CCCc1ccccc1 | n | n | n | n | n | n
O=C(NCCc1ccccc1)c1ccc(S(=O)(=O)N2CCCCC2)cc1 | n | n | n | n | n | n
Cc1cccc2cc(CN(C(=O)c3cccc([N+](=O)[O-])c3)C(C)C)c(=O)[nH]c12 | 59.5 | n | n | n | n | n
Cc1ccc(-n2sc3ccccc3c2=O)cc1S(=O)(=O)N1CCCCC1 | 12.3 | n | n | n | n | n
COc1cc(/C=C2\SC(c3ccc(C)cc3)=NC2=O)cc(OC)c1OC | n | n | n | 51 | n | n
N#CC1(NC(=O)Cn2ncc(Cl)c(Cl)c2=O)CCCCC1 | n | u | n | n | n | n
SMILES | Pemphigus Ab inh | Myeloid diff 2 | SENP1 FRET inh | HNF4A DNA FP | Cardio protect | Granule exo inh
C/C(=N\NC(=O)c1nnn(-c2nonc2N)c1CSc1ccc(Cl)cc1)c1cccnc1 | x | n | n | n | n | n
CC1CN(C(=O)COC(=O)CSc2ccc([N+](=O)[O-])cc2)CC(C)O1 (centres undefined) | n | n | n | n | n | n
COc1ccc(C(=O)COC(=O)CCCC(=O)NC2CCCCC2)cc1 | n | n | n | n | n | n
O=C(Cc1ccc(S(=O)(=O)N2CCOCC2)s1)N1CCN(S(=O)(=O)c2cccc([N+](=O)[O-])c2)CC1 | n | n | n | n | n | n
CCOC(=O)Cn1c(-c2ccc(OC)cc2)c(-c2ccc(OC)cc2)nnc1=O | n | n | n | 33 | n | n
CC(C)c1nc(N2CCN(C(=O)c3ccco3)CC2)c(C#N)c2c1COC(C)(C)C2 | x | n | n | n | n | n
CCOc1ccccc1NC(=O)CCC(=O)Nc1ccccc1OCC | n | n | n | n | n | n
COc1ccc(-c2csc(NC(=O)c3cc(C)on3)c2C#N)cc1OC | 79.3 | n | n | n | n | n
O=C(NCc1ccccc1)c1ccc2c(=O)[nH]c3c(C(=O)NCC4CCCO4)sc(=S)n3c2c1 (centres undefined) | n | n | 38 | n | n | n
O=C(CCn1nc(-c2ccccc2)c2ccccc2c1=O)N1CCN(c2ccccc2)CC1 | n | n | n | n | 52.9 | n
CC(C)N1CCc2c(sc(NC(=O)c3ccc(S(=O)(=O)N4CCc5ccccc54)cc3)c2C(N)=O)C1 | n | + | n | 53 | n | n
O=C1c2ccccc2NC(c2ccc([N+](=O)[O-])cc2)N1O (centres undefined) | n | n | n | n | 62.0 | n
CCN(CC)C(=O)CSc1nnc2nnc3cc(OC)ccc3n12 | n | + | n | n | n | n
CN(C)c1ccc(C=c2c3ccccc3n3c2cc(-c2ccc(Cl)cc2)[n+]3C)cc1 | x | u | n | 50 | n | n
CCN(CC)C(=O)COc1ccc(-c2nnc(Nc3ccc(OC)c(C(=O)NC)c3)c3ccccc23)cc1 | x | n | n | n | n | n
COc1ccc(-c2cc(=O)c3ccc(O)cc3o2)cc1OC | x | n | n | n | n | n
CC(C)OC(=O)C(C(=O)C(F)(F)F)c1cc(NS(=O)(=O)c2ccc3ccccc3c2)c2ccccc2c1O (centres undefined) | n | + | n | n | n | n
O=C(/C=C/c1ccc(S(=O)(=O)N2CCOCC2)cc1)Nc1cc(F)ccc1F | n | n | n | n | n | n
O=C(/C=C/c1ccc(Cl)c([N+](=O)[O-])c1)Nc1cccnc1 | n | n | n | n | 50 | n
Oc1ccc(Cl)cc1C=Nc1ccc2c3c(cccc13)CC2 | n | n | n | n | 91 | n
CCOc1ccc(NC(=O)CN(C)C(=O)Cc2n[nH]c(=O)c3ccccc23)cc1OCC | x | n | n | n | 59 | n
Cc1oc(C)c2c(=O)ccc3c(c12)OC(N)=C(C#N)C3c1ccc(F)cc1 (centres undefined) | n | + | n | n | n | n
O=C(CCC(=O)OCc1ccc(Br)cc1)Nc1ccccc1 | n | n | n | n | n | n
O=CN/C=C/c1cc(O)ccc1O | 78 | n | n | n | n | n
COc1ccccc1OCC(=O)Nc1sc2c(c1C(N)=O)CCC2 | n | n | n | n | n | n
COC(=O)N1C(=O)[C@](c2ccccc2)(C2CCCCC2)N1C(=O)OC | n | n | n | n | 56 | n
O=C(/C(=C/c1cccnc1)n1ccnc1)c1ccc(Cl)cc1Cl | x | n | n | n | n | 96
COC(=O)c1ccc(N2C(c3cc(OC)cc(OC)c3)=Cc3ccc(-c4cccnc4)cc3C2CC(=O)C2CC2)cc1 (centres undefined) | x | n | n | n | x | n
